pIC50: −log10 of the molar value.
What was measured:
[1] = biological target: T1, M-phase inducer phosphatase 2 (Homo sapiens, UniProt P30305); assay: Inhibition of human recombinant GST-tagged CDC25B assessed as reduction in dephosphorylation of florigenic phosphatase substrate preincubated for 1 hr followed by substrate addition measured after 1 hr by fluorescence assay
T1 sequence (P30305 whole entry): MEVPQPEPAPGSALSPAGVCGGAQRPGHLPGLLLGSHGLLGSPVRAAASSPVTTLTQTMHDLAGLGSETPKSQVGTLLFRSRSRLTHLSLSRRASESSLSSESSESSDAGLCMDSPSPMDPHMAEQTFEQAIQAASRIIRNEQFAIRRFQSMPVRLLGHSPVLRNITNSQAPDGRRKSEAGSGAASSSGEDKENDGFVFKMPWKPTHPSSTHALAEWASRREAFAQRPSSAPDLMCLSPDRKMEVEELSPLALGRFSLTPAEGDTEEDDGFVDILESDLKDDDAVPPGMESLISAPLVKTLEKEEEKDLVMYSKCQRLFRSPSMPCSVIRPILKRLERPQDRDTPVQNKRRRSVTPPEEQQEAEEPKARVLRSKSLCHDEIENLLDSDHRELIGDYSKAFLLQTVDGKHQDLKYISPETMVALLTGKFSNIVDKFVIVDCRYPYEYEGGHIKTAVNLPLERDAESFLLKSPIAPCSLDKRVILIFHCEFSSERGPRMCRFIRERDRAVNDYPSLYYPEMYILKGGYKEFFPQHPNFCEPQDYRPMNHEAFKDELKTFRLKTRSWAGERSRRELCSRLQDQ
How it was run: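 Purified GST-CDC25B fusion protein was preincubated with compound for 1 h, then fluorescein diphosphate ([…]) was added. Fluorescence was read within the linear range of the reaction after 1 h at room temperature. Na₃VO₄ served as positive control and DMSO as negative control.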

[2] = biological target: T2, Tyrosine-protein phosphatase non-receptor type 1 (Homo sapiens, UniProt P18031); assay: Inhibition of human recombinant GST-tagged PTP1B catalytic domain expressed in Escherichia coli BL21-Conden plus (DE3) using pNPP as substrate
T2 sequence (P18031 whole entry): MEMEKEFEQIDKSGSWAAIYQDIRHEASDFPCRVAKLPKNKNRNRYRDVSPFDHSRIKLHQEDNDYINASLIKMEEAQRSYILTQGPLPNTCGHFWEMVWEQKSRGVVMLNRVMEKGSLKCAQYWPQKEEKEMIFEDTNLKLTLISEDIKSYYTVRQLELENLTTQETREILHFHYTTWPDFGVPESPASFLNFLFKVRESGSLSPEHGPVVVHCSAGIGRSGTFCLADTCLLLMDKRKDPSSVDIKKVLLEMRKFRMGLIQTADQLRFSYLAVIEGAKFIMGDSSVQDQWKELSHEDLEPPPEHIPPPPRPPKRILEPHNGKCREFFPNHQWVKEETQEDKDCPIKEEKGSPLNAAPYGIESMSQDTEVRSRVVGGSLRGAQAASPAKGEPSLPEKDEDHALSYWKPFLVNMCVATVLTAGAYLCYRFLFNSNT

Row | SMILES | pIC50 [1] | pIC50 [2]
1 | CCOC(=O)c1c(C)[nH]c(/C=C2\S/C(=N\c3cccc(F)c3)N(c3cccc(F)c3)C2=O)c1C | 5.47 | 5.17
2 | CCOC(=O)c1c(C)[nH]c(/C=C2\S/C(=N\c3ccc(F)cc3)N(c3ccc(F)cc3)C2=O)c1C | 5.54 | 5.22
3 | CCOC(=O)c1c(C)[nH]c(/C=C2\S/C(=N\c3ccc(OC)cc3)N(c3ccc(OC)cc3)C2=O)c1C | 5.56 | –
4 | CCOC(=O)c1c(C)[nH]c(/C=C2\S/C(=N/O)N(C(C)C)C2=O)c1C | 5.23 | –
5 | CCOC(=O)c1c(C)[nH]c(/C=C2\S/C(=N\c3ccccc3F)N(c3ccccc3F)C2=O)c1C | 5.44 | –
6 | CCOC(=O)c1c(C)[nH]c(/C=C2\S/C(=N\c3ccccc3)N(c3ccccc3)C2=O)c1C | – | 5.06
7 | CC(C)N1C(=O)/C(=C/c2ccc(OCCN(C)c3ccccn3)cc2)S/C1=N\O | 5.61 | –
8 | [O]=[V]([OH])([OH])[OH] | 6.04 | –
